# Results taken from PMC9924312 (Asian Pacific Journal of Cancer Prevention : APJCP, 2022).
# Key:
# neuroblastoma SH-SY5Y = assay: MTT antiproliferative assay, 72 h exposure; assay type: cell-based, human
# Outline: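 SH-SY5Y cells were kept in 1:1 EMEM/F12 with 10% FBS at 37°C under 5% CO2. After trypsin/EDTA detachment and trypan-blue counting, cells were plated in 96-well format and allowed 24 h to attach. They were then incubated ±test compound for 72 h. IC50 was derived from a logarithmic trend line of the cytotoxicity plots.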
# [1] = system: dermal fibroblasts (BJ ATCC CRL-2522); assay: MTT antiproliferative assay on normal cells, 72 h exposure; assay type: cell-based, human; conditions: read-out: IC50 Fibroblast
# Outline: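 Human BJ dermal fibroblasts were grown in DMEM at 37°C under humidified 5% CO2. Cells were detached with 0.25% trypsin/0.53 mM EDTA, counted by trypan blue, seeded in 96-well plates and left 24 h to attach, then exposed to test compound or no drug for 72 h. IC50 was taken from a logarithmic trend line.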
smiles,measurement,setting,value
CC(=O)O.CCN(CC)CC[n+]1ccc2c(C)c3[nH]c4ccc(O)cc4c3c(C)c2c1 [Compound 3],% SH-SY5Y 10µM (percentage inhibition),"neuroblastoma SH-SY5Y; 10 µM, 72 h exposure",74.22 ± 0.025%
same,% SH-SY5Y 50µM (percentage inhibition),"neuroblastoma SH-SY5Y; 50 µM, 72 h exposure",78.23 ± 0.057%
same,IC50,"neuroblastoma SH-SY5Y; read-out: IC50 SH-SY5Y, MTT, 72 h",1060 ± 190 nM
same,IC50,[1],303 ± 1 nM
